# Measured values as given in ChEMBL document CHEMBL1124369, “Pyrido[3,4-e]-1,2,4-triazines and related heterocycles as potential antifungal agents” (1989).
# Assays:
# Trichophyton rubrum [1] = test: Antifungal activity against Trichophyton rubrum; type: functional
# Procedure, shortened: (§1)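 Agar dilution MIC. Twofold serial drug dilutions in yeast nitrogen base medium with 1% dextrose, 0.15% asparagine and 1.5% agar. Agar surfaces inoculated using a Steers multiple inocula replicator, then incubated at 35 °C for 24-48 h. MIC was recorded as the lowest concentration inhibiting visible growth. Amphotericin B, miconazole and nystatin served as controls.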
# Candida tropicalis [2] = test: Antifungal activity against Candida tropicalis; type: functional; procedure, shortened: as §1
# Kluyveromyces marxianus [3] = test: Antifungal activity against Candida pseudotropicalis; Range is 2-4; type: functional; procedure, shortened: as §1
# Candida parapsilosis = test: Antifungal activity against Candida parapsilosis; type: functional; settings: Lodderomyces parapsilosis; procedure, shortened: as §1
# Candida albicans [4] = test: Antifungal activity against Candida albicans; type: functional; procedure, shortened: as §1
# Trichophyton benhamiae [5] = test: Antifungal activity against Trichophyton mentagrophytes; type: functional, trychophyton mentagrophytes; procedure, shortened: as §1
# Aspergillus niger [6] = test: Antifungal activity against Aspergillus niger; Range is 64-128; type: functional; procedure, shortened: as §1
# Diutina rugosa = test: Antifungal activity against Candida rugosa; type: functional; procedure, shortened: as §1
# Trichophyton benhamiae [7] = test: Antifungal activity against Trichophyton mentagrophytes; Range is 8-32; type: functional, trychophyton mentagrophytes; procedure, shortened: as §1
# Candida albicans [8] = test: Antifungal activity against Candida stellatoidea; type: functional; procedure, shortened: as §1
# Mucor fragilis = test: Antifungal activity against Mucor fragilis; type: functional; procedure, shortened: as §1
# Trichophyton rubrum [9] = test: Antifungal activity against Trichophyton rubrum; Range is 16-32; type: functional; procedure, shortened: as §1
# Aspergillus niger [10] = test: Antifungal activity against Aspergillus niger; Range is 32-128; type: functional; procedure, shortened: as §1
# Kluyveromyces marxianus [11] = test: Antifungal activity against Candida pseudotropicalis; Range is 8-16; type: functional; procedure, shortened: as §1
# Aspergillus niger [12] = test: Antifungal activity against Aspergillus niger; Range is 32-64; type: functional; procedure, shortened: as §1
# Kluyveromyces marxianus [13] = test: Antifungal activity against Candida pseudotropicalis; type: functional; procedure, shortened: as §1
# Candida tropicalis [14] = test: Antifungal activity against Candida tropicalis; Range is 4-16; type: functional; procedure, shortened: as §1
# Trichophyton rubrum [15] = test: Antifungal activity against Trichophyton rubrum; Range is 1-2; type: functional; procedure, shortened: as §1
# Kluyveromyces marxianus [16] = test: Antifungal activity against Candida pseudotropicalis; Range is 64-128; type: functional; procedure, shortened: as §1
# Trichophyton benhamiae [17] = test: Antifungal activity against Trichophyton mentagrophytes; Range is 32-64; type: functional, trychophyton mentagrophytes; procedure, shortened: as §1
# Aspergillus niger [18] = test: Antifungal activity against Aspergillus niger; type: functional; procedure, shortened: as §1
# Trichophyton rubrum [19] = test: Antifungal activity against Trichophyton rubrum; Range is 32-64; type: functional; procedure, shortened: as §1
# Trichophyton benhamiae [20] = test: Antifungal activity against Trichophyton mentagrophytes; Range is 8-16; type: functional, trychophyton mentagrophytes; procedure, shortened: as §1
# Candida tropicalis [21] = test: Antifungal activity against Candida tropicalis; Range is 16-32; type: functional; procedure, shortened: as §1
# Trichophyton rubrum [22] = test: Antifungal activity against Trichophyton rubrum; Range is 8-16; type: functional
# Kluyveromyces marxianus [23] = test: Antifungal activity against Candida pseudotropicalis; Range is 32-64; type: functional; procedure, shortened: as §1
# Trichophyton rubrum [24] = test: Antifungal activity against Trichophyton rubrum; Range is 2-4; type: functional; procedure, shortened: as §1
# Aspergillus niger [25] = test: Antifungal activity against Aspergillus niger; Range is 16-32; type: functional; procedure, shortened: as §1
# Candida albicans [26] = test: Antifungal activity against Candida albicans; Range is 8-16; type: functional; procedure, shortened: as §1
# Candida tropicalis [27] = test: Antifungal activity against Candida tropicalis; Range is 8-16; type: functional; procedure, shortened: as §1
# Trichophyton benhamiae [28] = test: Antifungal activity against Trichophyton mentagrophytes; Range is 2-4; type: functional, trychophyton mentagrophytes; procedure, shortened: as §1
# Aspergillus niger [29] = test: Antifungal activity against Aspergillus niger; Range is 8-16; type: functional; procedure, shortened: as §1
# Candida tropicalis [30] = test: Antifungal activity against Candida tropicalis; Range is 4-8; type: functional; procedure, shortened: as §1
Structure (SMILES),MIC (Candida tropicalis [2]) [µg/mL],MIC (Candida parapsilosis) [µg/mL],MIC (Candida albicans [4]) [µg/mL],MIC (Trichophyton benhamiae [5]) [µg/mL],MIC (Diutina rugosa) [µg/mL],MIC (Candida albicans [8]) [µg/mL],MIC (Mucor fragilis) [µg/mL],also measured
Cc1cc2nnc(C)nc2c(C)n1,32,–,8,–,64,64,16,MIC (Trichophyton benhamiae [7]): 8 µg/mL; MIC (Trichophyton rubrum [9]): 16 µg/mL; MIC (Aspergillus niger [10]): 32 µg/mL; MIC (Kluyveromyces marxianus [11]): 8 µg/mL
Fc1ccc(-c2nnc3ccncc3n2)cc1F,–,16,16,4,–,–,–,MIC (Aspergillus niger [12]): 32 µg/mL; MIC (Kluyveromyces marxianus [13]): 8 µg/mL; MIC (Candida tropicalis [14]): 4 µg/mL; MIC (Trichophyton rubrum [15]): 1 µg/mL
Cc1nnc2c(N)c(C)nc(C)c2n1,128,128,128,–,–,–,–,MIC (Kluyveromyces marxianus [16]): 64 µg/mL; MIC (Trichophyton benhamiae [17]): 32 µg/mL; MIC (Aspergillus niger [18]): 128 µg/mL; MIC (Trichophyton rubrum [19]): 32 µg/mL
c1ccc(-c2nnc3ccncc3n2)nc1,64,64,64,32,64,16,64,MIC (Aspergillus niger [18]): 32 µg/mL; MIC (Kluyveromyces marxianus [23]): 32 µg/mL; MIC (Trichophyton rubrum [24]): 2 µg/mL
c1cc2nncnc2cn1,–,16,–,–,8,8,8,MIC (Aspergillus niger [25]): 16 µg/mL; MIC (Kluyveromyces marxianus [13]): 4 µg/mL; MIC (Candida albicans [26]): 8 µg/mL; MIC (Candida tropicalis [27]): 8 µg/mL; MIC (Trichophyton benhamiae [28]): 2 µg/mL; MIC (Trichophyton rubrum [15]): 1 µg/mL

# Second part, led by results:
MIC (Candida tropicalis [2]) [µg/mL],MIC (Candida parapsilosis) [µg/mL],MIC (Candida albicans [4]) [µg/mL],MIC (Trichophyton benhamiae [5]) [µg/mL],MIC (Diutina rugosa) [µg/mL],MIC (Candida albicans [8]) [µg/mL],MIC (Mucor fragilis) [µg/mL],Structure (SMILES),also measured
128,128,128,64,–,–,–,c1ccc2c(c1)ncc1nc(-c3ccncc3)nnc12,MIC (Trichophyton rubrum [1]): 64 µg/mL; MIC (Kluyveromyces marxianus [3]): 2 µg/mL; MIC (Aspergillus niger [6]): 64 µg/mL
–,32,16,–,–,–,–,Cc1nccc2nnc(-c3ccncc3)nc12,MIC (Aspergillus niger [12]): 32 µg/mL; MIC (Trichophyton benhamiae [20]): 8 µg/mL; MIC (Candida tropicalis [21]): 16 µg/mL; MIC (Trichophyton rubrum [22]): 8 µg/mL; MIC (Kluyveromyces marxianus [11]): 8 µg/mL
–,8,8,4,32,32,32,c1cc(-c2nnc3ccncc3n2)ccn1,MIC (Aspergillus niger [29]): 8 µg/mL; MIC (Candida tropicalis [30]): 4 µg/mL; MIC (Kluyveromyces marxianus [3]): 2 µg/mL; MIC (Trichophyton rubrum [24]): 2 µg/mL
